This note sets out measurements from publication PMC5429141 (Nature structural & molecular biology, 2016).

For one assay, the system named is EcTrmD G59A. Description: Pre-steady-state methyl transfer kinetics, G59A mutant. Format: biochemical, E. coli. Conditions: G59A relative to wild-type enzyme.
For a further assay, the system named is EcTrmD E116A. In words: Pre-steady-state methyl transfer kinetics, E116A mutant. Conditions: E116A relative to wild-type enzyme. It is filed as biochemical, E. coli.
The test system of another assay is EcTrmD G55A. Description: Pre-steady-state methyl transfer kinetics, G55A mutant. Format: biochemical, E. coli. Conditions: G55A relative to wild-type enzyme.
A further assay has as its system EcTrmD G134A. In words: Pre-steady-state methyl transfer kinetics, G134A mutant. It is filed as biochemical, E. coli. Conditions: G134A relative to wild-type enzyme.
The test system of a further assay is EcTrmD D177*A. In words: Pre-steady-state methyl transfer kinetics, D177*A mutant. It is filed as biochemical, E. coli. Conditions: D177*A relative to wild-type enzyme.
For the next assay, the target named is TrmD Y115A dimer (Escherichia coli, UniProt P0A873, Y115A). It is filed as binding, E. coli. As to conditions: Y115 mutant; room temperature; pH 8.0.
Chain of TrmD Y115A dimer (P0A873 whole entry Y115A): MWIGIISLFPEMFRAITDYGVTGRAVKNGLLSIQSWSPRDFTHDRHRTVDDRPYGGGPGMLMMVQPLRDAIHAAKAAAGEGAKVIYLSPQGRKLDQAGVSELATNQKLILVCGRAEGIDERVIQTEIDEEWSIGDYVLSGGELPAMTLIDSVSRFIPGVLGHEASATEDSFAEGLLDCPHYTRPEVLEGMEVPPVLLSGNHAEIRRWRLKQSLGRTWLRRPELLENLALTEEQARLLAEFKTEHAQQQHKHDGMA
The next assay relates to EcTrmD Y86A. In words: Pre-steady-state methyl transfer kinetics, Y86A mutant. It is filed as biochemical, E. coli. As to conditions: Y86A relative to wild-type enzyme.
In a further assay the test system is EcTrmD S170*A. In words: Pre-steady-state methyl transfer kinetics, S170*A mutant. Format: biochemical, E. coli. As to conditions: S170*A relative to wild-type enzyme.
The test system of another assay is EcTrmD G141A. Description: Pre-steady-state methyl transfer kinetics, G141A mutant. It is filed as biochemical, E. coli. Conditions: G141A relative to wild-type enzyme.
Another assay has as its system EcTrmD H180*A. In words: Pre-steady-state methyl transfer kinetics, H180*A mutant. Format: biochemical, E. coli. Conditions: H180*A relative to wild-type enzyme.
For a further assay, the system named is EcTrmD P89W. In words: Pre-steady-state methyl transfer kinetics, P89W mutant. Format: biochemical, E. coli. As to conditions: P89W relative to wild-type enzyme.
For another assay, the system named is EcTrmD Y115A. In words: Pre-steady-state methyl transfer kinetics, Y115A mutant. It is filed as biochemical, E. coli. As to conditions: Y115A relative to wild-type enzyme.
For the next assay, the target named is wild-type TrmD dimer (Escherichia coli, UniProt P0A873). Description: Fluorescence titration. Format: binding, E. coli. Conditions: wild-type enzyme; room temperature; pH 8.0. A digest of the protocol: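 His-tagged enzyme expressed in E. coli SG13009 and purified by cobalt-affinity and MonoQ ion-exchange chromatography. Concentration was measured by Bradford against BSA and corrected for active dimer fraction. Increasing AdoMet was added to the dimer, and intrinsic Trp fluorescence quenching was followed with excitation at 295 nm and emission at 304–400 nm.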
Chain of wild-type TrmD dimer (P0A873 whole entry): as the sequence (P0A873 whole entry Y115A) above, with A115Y counted along it

The subject of another assay is EcTrmD R154A. In words: Pre-steady-state methyl transfer kinetics, R154A mutant. As to conditions: R154A relative to wild-type enzyme. Format: biochemical, E. coli.
In a further assay the test system is EcTrmD Y115F. In words: Pre-steady-state methyl transfer kinetics, Y115F mutant. Format: biochemical, E. coli. As to conditions: Y115F relative to wild-type enzyme.
A further assay relates to EcTrmD Y136A. In words: Pre-steady-state methyl transfer kinetics, Y136A mutant. It is filed as biochemical, E. coli. As to conditions: Y136A relative to wild-type enzyme.
A further assay relates to EcTrmD P89A. Description: Pre-steady-state methyl transfer kinetics, P89A mutant. It is filed as biochemical, E. coli. Conditions: P89A relative to wild-type enzyme.
In a further assay the target is wild-type EcTrmD (Escherichia coli, UniProt P0A873). It is filed as biochemical, E. coli. Conditions: single turnover, 37 °C.
Chain of wild-type EcTrmD (P0A873 whole entry): as the sequence (P0A873 whole entry Y115A) above, with A115Y counted along it
The subject of a further assay is EcTrmD D169*A. In words: Pre-steady-state methyl transfer kinetics, D169*A mutant. As to conditions: D169*A relative to wild-type enzyme. It is filed as biochemical, E. coli.
For another assay, the system named is EcTrmD Q90A. In words: Pre-steady-state methyl transfer kinetics, Q90A mutant. Format: biochemical, E. coli. As to conditions: Q90A relative to wild-type enzyme.

With `C[S+](CC[C@H](N)C(=O)[O-])C[C@H]1O[C@@H](n2cnc3c(N)ncnc32)[C@H](O)[C@@H]1O` (some centres unmarked) [AdoMet, S-adenosyl methionine], the “fold-change in Kd (AdoMet), effect on AdoMet binding” value in the assay with EcTrmD G59A came out at 3.2 fold; with EcTrmD E116A, 6.0 fold; in the assay with EcTrmD G55A, 12.8 fold; in the assay on EcTrmD Y86A, 2.8 fold; in the assay with EcTrmD P89W, 23 fold; in the assay with EcTrmD Y115A it was 6.3 fold. In addition, the “fold-change in Kd (AdoMet), effect on AdoMet binding” value was 8.0 fold in the assay on EcTrmD Y115F, 2.6 fold in the assay with EcTrmD P89A and 1.2 fold with EcTrmD Q90A. For the same molecule, the “fold-change in Kd (AdoMet), decrease in AdoMet binding” value is 19.0 fold with EcTrmD G134A; 9.0 fold in the assay with EcTrmD D177*A; 2.6 fold with EcTrmD S170*A; 32.2 fold in the assay on EcTrmD G141A; 4.4 fold with EcTrmD H180*A; 8.4 fold in the assay with EcTrmD Y136A. The “binding stoichiometry of AdoMet per dimer” value at TrmD Y115A dimer and on wild-type TrmD dimer was “two molecules of AdoMet per dimer” in each case. Further, the “effect on AdoMet binding” value with EcTrmD R154A and in the assay with EcTrmD D169*A was “neither had an effect” each time. The “kchem from enzyme titration of AdoMet” value at wild-type EcTrmD turned out to be 0.113 ± 0.003 s⁻¹.
